Series [1] has as its system Human alphaherpesvirus 1. The experiment in a line: Antiviral activity against HSV-1 infected in African green monkey Vero cells assessed as inhibition of virus plaque formation after 72 hrs by Giemsa staining based assay. The following applies: Human alphaherpesvirus 1, Vero. It is filed as functional, organism-based. A digest of the protocol:
(§1)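 Vero cells (ATCC CRL-1586) were grown in advanced DMEM with 2% FBS at 37 °C and 5% CO2. Wells of 5×10^5 cells were infected with 100 PFU HSV-1 or HSV-2 for 1 h at 37 °C. The supernatant was then replaced with medium containing 1% DMSO, 0.32% IgG and compound at 80, 160 or 320 μM. After 72 h, cells were MeOH-fixed and Giemsa-stained. Mock and acyclovir controls; triplicate.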

Series [2] in a line: Cytotoxicity against African green monkey Vero cells assessed as reduction in cell viability after 3 days by MTT assay. The following applies: chlorocebus sabaeus. Format: cell-based. A digest of the protocol:
(§2)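 Vero cells (ATCC CRL-1586) were grown in advanced DMEM with 2% FBS at 37 °C and 5% CO2 and exposed to compound at 100, 200, 400, 800 or 1600 μM for 3 days. Viability was read by MTT (10 μL of 5 mg/mL stock added). CC50 is the concentration reducing viability by 50% relative to untreated cells, taken as 100%. Triplicate; mean ± SD.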
For orientation: Tetrazolium assays rely on reduction of a dye to a coloured formazan, in cell work by metabolically active cells.

For series [3], the system named is Human alphaherpesvirus 2. Description: Antiviral activity against HSV-2 infected in African green monkey Vero cells assessed as inhibition of virus plaque formation after 72 hrs by Giemsa staining based assay. It is filed as functional, organism-based. As to conditions: Human alphaherpesvirus 2, Vero. A digest of the protocol:
as §1

The nature of series [4]: Cytotoxicity against African green monkey Vero cells. It is filed as cell-based. The following applies: chlorocebus sabaeus. A digest of the protocol:
as §2

In series [5] the test system is Human alphaherpesvirus 2. The experiment in a line: Antiviral activity against HSV-2 infected in African green monkey Vero cells assessed as inhibition of virus plaque formation. It is filed as functional, organism-based. As to conditions: Human alphaherpesvirus 2, Vero. A digest of the protocol: as §1
Series [6] can be described thus: Selectivity index, ratio of CC50 for African green monkey Vero cells to IC50 for HSV-2 infected in African green monkey Vero cells. The following applies: HSV-2 infected Vero cells, read-out: Ratio CC50/IC50. It is filed as toxicity.
Series [7] can be described thus: Selectivity index, ratio of CC50 for African green monkey Vero cells to IC50 for HSV-1 infected in African green monkey Vero cells. It is filed as toxicity. The following applies: HSV-1 infected Vero cells, read-out: Ratio CC50/IC50.
The subject of series [8] is Human alphaherpesvirus 1. Description: Antiviral activity against HSV-1 infected in African green monkey Vero cells assessed as inhibition of virus plaque formation. Format: functional, organism-based. As to conditions: Human alphaherpesvirus 1, Vero. A digest of the protocol:
as §1

A value given as a limit tells only on which side of the number the result lay.

Turning to `C/C1=C/[C@]23O[C@H]2[C@H](C)C[C@@H]3C(=O)[C@]2(C)C(=O)CC(C)(C)[C@H]2CC1=O`, the IC50 in series [1] and in series [3] was greater than 303 µM throughout. Further, the CC50 at 72 h in series [2] was greater than 1520 µM.
Consider `Nc1nc2c(ncn2COCCO)c(=O)[nH]1` [ACYCLOVIR], for which the IC50 came out at 4.75 µM in series [1] and 3.11 µM in series [3].
In series [4], `C[C@@H]1CC2=C(C1)[C@@H]([C@@]1(C)C(=O)C[C@H]3[C@@H](C1=O)C3(C)C)[C@H](C)C2=O` showed a CC50 of 1220 µM. The IC50 in series [5] and in series [8] was 210 µM each time. Also, the selectivity ratio in series [6] and in series [7] was 5.8 throughout.
Take `C[C@@H]1CC2=C(C1)[C@@H]([C@@]1(C)C(=O)C[C@H]3[C@@H](C1=O)C3(C)C)[C@@H](C)C2=O`: the IC50 came out at 180 µM in series [1] and 172 µM in series [3]. The half-maximal cytotoxic concentration (CC50) at 72 h in series [2] worked out at 584 µM. For the same compound, the selectivity ratio in series [6] was 3.4; in series [7], 3.2.

By IC50 is commonly meant the concentration needed to halve the response being measured. In general, CC50 refers to the concentration that lowers cell viability or growth by half.

For the origin of these results see ChEMBL document CHEMBL4190298, “Stereochemistry of a Second Riolozane and Other Diterpenoids from Jatropha dioica” (J Nat Prod, 2017).
